# Source: PubChem
# mABHD4 FP = inhibitors of mouse ABHD4 | purified mABHD4, FP-Rh probe fluorescence polarization | AID 720543 | 370,000 compounds, 0.54% hits | inhibition, % at 8.92 µM | Q8VD66;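 active = inhibition exceeding the mean over every tested compound plus 3 SD, cut at about 30% in these data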;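 also: 0% = plate median of compound wells and 100% = S159A mutant with DMSO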
#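 Test system: mABHD4 protein; Read-out basis: % inhibition; Incubation: 45 min + 60 min at 25 °C; Repeats: single replicate; Technique: fluorescence polarization with parallel and perpendicular emission, 525/598 nm; Compound: 8.92 µM, single dose; Benchmarks: full inhibition S159A mutant plus DMSO, zero as sample-well median.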
# HTRA1 inhibitor = HTRA1 (human) protease inhibition; inhibition, % at 5.96 µM; 340,000 compounds, 0.5% hits; Q92743; recombinant HTRA1, FP-rhodamine activity-based probe, fluorescence polarization; in the data active = inhibition above about 36%;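 also: 0% = enzyme with DMSO and 100% = wells lacking enzyme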
# Target sequence (Q92743 whole entry, looked up): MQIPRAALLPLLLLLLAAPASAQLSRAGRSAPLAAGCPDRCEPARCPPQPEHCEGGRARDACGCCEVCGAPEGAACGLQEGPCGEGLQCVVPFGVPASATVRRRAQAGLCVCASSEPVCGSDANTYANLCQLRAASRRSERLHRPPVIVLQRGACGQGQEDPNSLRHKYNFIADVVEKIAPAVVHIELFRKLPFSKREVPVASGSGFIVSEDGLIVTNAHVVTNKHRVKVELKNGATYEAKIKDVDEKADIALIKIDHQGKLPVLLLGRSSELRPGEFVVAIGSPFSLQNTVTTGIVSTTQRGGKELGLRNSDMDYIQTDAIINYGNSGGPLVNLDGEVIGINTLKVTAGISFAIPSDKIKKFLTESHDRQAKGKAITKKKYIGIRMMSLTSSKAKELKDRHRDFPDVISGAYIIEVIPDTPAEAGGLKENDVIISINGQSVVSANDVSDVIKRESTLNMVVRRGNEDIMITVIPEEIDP
# DAGLB inhibitor = diacylglycerol lipase beta (human) inhibition; Q8NCG7; HEK293T DAGLB membrane lysate, EnzChek fluorogenic substrate; inhibition, % at 5.17 µM; 340,000 compounds, 0.059% hits; AID 504411; in the data active = inhibition above about 34%;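 also: 0% = enzyme with vehicle and 100% = wells lacking enzyme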
# rCAG RNA binder = r(CAG) repeat RNA binding. TO-PRO-1 dye displacement fluorescence. inhibition, % at 3 µM. 370,000 compounds, 1.3% hits;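 active = inhibition above the plate cutoff, the mean of all test compounds on that plate plus 3 SD, cut at about 35% in these data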;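 also: 0% = DMSO alone and 100% = 100 µM mitoxantrone as full dye displacement; higher means more dye released from RNA so lower well fluorescence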
# LEDGF integ inh = blocks HIV-1 LEDGF/p75-dependent DNA integration | TR-FRET IN-LEDGF/p75 DNA integration, Eu/Cy5 | inhibition, % at 3.7 µM | 370,000 compounds, 0.64% hits | AID 743269;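 active = inhibition above the screen-wide mean plus 3 SD, cut at about 13% in these data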;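 also: signal is the Cy5 over europium emission ratio at 671 and 618 nm; 0% = plate median of compound wells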
# PRMT1 FP inh = PRMT1 (human) inhibition, primary screen; recombinant PRMT1, activity-based probe fluorescence polarization; inhibition, % at 2.79 µM; 370,000 compounds, 1.3% hits;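 active = inhibition above about 21% made by adding two undisclosed values, limit read from the data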
# rCAG binder conf = r(CAG) RNA repeat binding, confirmation; shares compounds with rCAG RNA binder; TO-PRO-1 dye displacement fluorescence; inhibition, % at 3 µM; 4,300 compounds, 70% hits;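 active = inhibition above a per-plate cutoff, the mean inhibition of sample wells plus 3 SD, cut at about 35% in these data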;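 also: loss of TO-PRO-1 fluorescence as compound displaces dye from 1x1 AA loop RNA; 0% = DMSO only wells and 100% = 100 µM mitoxantrone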
# dCAG dye counter = disrupts DNA CAG TO-PRO-1 complex, flagging rCAG hits | d(CAG) DNA oligo TO-PRO-1 dye displacement, fluorescence | AID 652068 | 4,300 compounds, 94% hits | shares compounds with rCAG RNA binder | inhibition, % at 3 µM;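 active = inhibition above its plate's cutoff, the mean test-well inhibition plus 3 SD, cut at about 4.8% in these data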;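 also: 0% = DNA dye mix with DMSO and 100% = 100 µM mitoxantrone; hits displace the dye from DNA and so lower well fluorescence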
# DNA CAG DR = disrupts DNA CAG TO-PRO-1 complex in dose response; shares compounds with rCAG RNA binder; DNA CAG/GTC duplex TO-PRO-1 dye displacement fluorescence; IC50, µM; 250 compounds, 20% hits; AID 686960; in the data active = IC50 below about 10 µM
# * = called active by the depositor; i = inactive; x = no result given. Compounds with a hit are over-represented: about 3.2% of the library has one in this group of screens.
SMILES,mABHD4 FP,HTRA1 inhibitor,DAGLB inhibitor,rCAG RNA binder,LEDGF integ inh,PRMT1 FP inh,rCAG binder conf,dCAG dye counter,others
O=C(/C=C/c1ccc(Cl)cc1)NC(=S)Nc1ccccc1C(=O)O,4,-7,8,35*,2,13,33,9.1*,
O=C(O)c1ccc(NC(=S)NC(=O)c2cccc(COc3ccccc3)c2)cc1,-29,-52,3,48*,5,-3,49*,16*,
COc1cccc(-c2cnc3c(NC(C)=O)cc(-c4cccc(C(=O)NCCO)c4)cn23)c1,-21,x,x,6,2,0,x,x,
O=C(NC(=S)Nc1ccccc1N1CCOCC1)c1sc2ccccc2c1Cl,-2,8,-2,1,0,0,x,x,
CC(C)(C)C1=CC(=Nc2ccccc2N)C=C(C(C)(C)C)C1=O,-3,-8,12,-2,-2,1,x,x,
Cc1ccc([N+](=O)[O-])cc1S(=O)(=O)Nc1cccc(S(=O)(=O)Nc2ccccc2C(=O)O)c1,-8,-4,9,46*,6,0,38*,9.3*,
O=C(O)/C=C/c1ccc(S(=O)(=O)Nc2ccc(OCc3ccccc3)cc2)cc1,-22,-10,2,52*,1,0,30,6.8*,
CCOC(=O)CSC1=C(C#N)C(c2ccccc2F)C(C(C)=O)=C(C)N1 (stereo unspecified),-5,-9,-5,-5,3,0,x,x,
Cc1cccc(NC(=O)c2cccc(S(=O)(=O)Nc3ccccc3C(=O)O)c2)c1,-11,-16,2,52*,5,-2,32,7.5*,
CNC(=O)c1ccc(-c2cc(C(F)(F)F)nn2C)s1,7,x,x,-4,-1,3,x,x,
CCc1c(C)sc(NC(=O)c2cc(-c3ccco3)on2)c1C#N,10,-9,-1,40*,1,5,28,6.5*,
O=S(=O)(NN=C(c1ccccc1)c1ccccc1)c1ccccc1,-7,-2,-10,7,-4,2,x,x,
O=C(Nc1cccc(Cl)c1)Nc1nnc(-c2ccncc2)s1,-29,-39,-1,66*,4,-1,45*,22*,
O=C(COc1ccccc1Cl)Nc1ccc(C(=O)O)cc1NC(=O)COc1ccccc1Cl,-12,-2,3,67*,-2,-1,53*,19*,
Cc1ccc(S(=O)(=O)N2[C@@H](c3ccc4c(c3)OCO4)C(C(=O)O)=C[C@H]2CC2CCCC2)cc1,-1,-19,2,67*,2,4,61*,25*,
O=C1NC(=Nc2ccccc2Cl)S/C1=C\c1cccc([N+](=O)[O-])c1,-44,-56,16,54*,0,0,67*,26*,
Cc1ccc(/C=N\Nc2nc3ccc(Cl)cc3[nH]2)o1,26,7,2,9,1,0,x,x,
Cc1ccc(O)c(-c2cc(C(=O)Nc3ccc(S(=O)(=O)Nc4nc(C)cc(C)n4)cc3)[nH]n2)c1,-37,-50,0,55*,0,-1,40*,12*,
Cc1ccc(SCC(=O)N2CCOCC2)cc1,-2,-6,-2,40*,2,-2,1,2,
Cc1ccc(C(=O)CSC2=C(C#N)C(c3ccco3)C3=C(CCCC3=O)N2)cc1 (stereo unspecified),0,6,-3,17,-2,21,x,x,
O=C(CNC(=O)C(c1ccccc1)c1ccccc1)N/N=C/c1ccc(O)c([N+](=O)[O-])c1,17,2,6,44*,-1,5,22,4.7*,
COc1cccc(-c2nn(-c3ccccc3)cc2/C=C(/NC(=O)c2ccccc2)C(=O)O)c1,6,-13,5,38*,2,-9,38*,9.2*,
O=c1oc2ccccc2c(Nc2cccc3ccccc23)c1[N+](=O)[O-],9,3,12,42*,-2,0,45*,12*,
O=C(Nc1nnc(S(=O)(=O)N2CCCC2)s1)c1ccccc1Br,-2,8,-2,9,2,3,x,x,
O=C1c2cccc3c(N4CCCCC4)ccc(c23)C(=O)N1c1ccccc1O,-22,-33,-24,-33,-16,19,x,x,
SMILES,mABHD4 FP,HTRA1 inhibitor,DAGLB inhibitor,rCAG RNA binder,LEDGF integ inh,PRMT1 FP inh,rCAG binder conf,dCAG dye counter,others
COc1cc(CNC(C)c2ccccc2)cc(Br)c1OCc1ccccc1 (stereo unspecified),11,-15,-9,-7,2,-1,x,x,
CCOC(=O)C1=C(O)/C(=C/c2ccc(-c3ccccc3C(=O)O)o2)SC1=Nc1ccc(C)cc1,22,24,6,28,8,5,x,x,
O=C(Cc1csc(NC(=O)Nc2ccc(Cl)cc2)n1)NC1CCCC1,-14,-28,1,40*,4,-2,16,15*,
O=C(O)c1c2c(nc3ccc(S(=O)(=O)N4CCC(C(=O)NCc5ccccc5)CC4)cc13)CCCC2,9,-3,-3,16,1,0,x,x,
COc1ccc(NC(=O)CCCN2C(=O)/C(=C\c3ccco3)SC2=S)cc1,2,-4,3,16,2,7,x,x,
Cc1ccc(CNC(=O)c2ccccc2NS(=O)(=O)c2ccc(Cl)nc2)cc1,-6,-2,3,43*,-4,4,20,4,
Cc1ccc(C(=O)Nc2ccccc2C(=O)O)cc1S(=O)(=O)Nc1ccccc1,-20,-33,7,67*,-1,-2,46*,15*,
O=C(CCNC(=O)C1CCN(S(=O)(=O)c2ccc(F)cc2)CC1)NCc1ccc(F)cc1,7,3,1,-6,2,-1,x,x,
Cc1nn(-c2ccccc2)c2sc(-c3nnc(SCC(=O)O)o3)cc12,2,-14,5,46*,-1,5,56*,15*,
CC1(C(=O)NS(=O)(=O)c2ccccc2Cl)CCN1C(=O)CCc1ccc(Cl)cc1Cl (stereo unspecified),-4,x,x,47*,3,-1,36*,7.3*,
Cc1ccc2ccc(C(Nc3ccccn3)c3ccccc3)c(O)c2n1 (stereo unspecified),2,11,-2,7,-6,7,x,x,
CCC1CCc2c(sc(NC(=O)C3CC=CCC3C(=O)O)c2C#N)C1 (stereo unspecified),0,-12,11,59*,2,2,39*,11*,
O=C1NC[C@H](CCCCN2C[C@H](Cc3ccccc3)N(Cc3ccccc3)C(=O)C2=O)N(CC2CCCCC2)C1=O,-1,x,x,4,1,-1,x,x,
